This note sets out measurements from ChEMBL document CHEMBL1143434, “A diaminocyclohexyl analog of SNS-032 with improved permeability and bioavailability properties” (Bioorg Med Chem Lett, 2008).

For data set [1], the target named is Cyclin-dependent kinase 2 (Homo sapiens, UniProt P24941). Description: Inhibition of CDK2/cyclin A by IMAP florescence polarization assay.
In data set [2] the target is Cyclin-dependent kinase 9 (Homo sapiens, UniProt P50750). Description: Inhibition of CDK9 in human HCT116 cells assessed as phosphor-ser2 level of RNA polymerase 2 after 16 hrs by high content cellular assay. The class given is cell-based, HCT-116.
Data set [3] in a line: Cmax in CD1 mouse at 10 mg/kg, po. The class given is ADME, organism-based. To be noted: in vivo. More on the design: dose 10 mg/kg, route oral. The procedure, abridged: (§1)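 Female CD-1 mice, 6–8 weeks old, 3 mice per timepoint. Single oral gavage dose of 10, 30 or 45 mg/kg at 10 mL/kg in 2.1 mM tartaric acid, pH 4.0. Terminal cardiac-puncture blood taken at 0.25–8 h into K2-EDTA and spun to plasma. Plasma read by LC–MS/MS (LLOD 1 ng/mL). Concentrations were averaged per timepoint before PK estimation.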

Data set [4] can be described thus: Bioavailability in CD1 mouse at 10 mg/kg, po. The class given is ADME, organism-based. The conditions noted are these: in vivo. The procedure, abridged: as §1
The nature of data set [5]: Half life in CD1 mouse at 5 mg/kg, iv. The class given is ADME, organism-based. The conditions noted are these: in vivo. More on the design: dose 5 mg/kg, route intravenous. The procedure, abridged:
(§2)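 Single IV tail-vein dose of 5 mg/kg at 5 mL/kg in 2.1 mM tartaric acid, pH 4.0, to female CD-1 mice aged 6–8 weeks, 3 per timepoint. Blood taken by cardiac puncture after euthanasia at 0.083–8 h into K2-EDTA, and plasma analysed by LC–MS/MS (LLOD 1 ng/mL). PK parameters were estimated from mean concentrations per timepoint.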

Data set [6] can be described thus: AUC in CD1 mouse at 10 mg/kg, po. The class given is ADME, organism-based. More on the design: dose 10 mg/kg, route oral. To be noted: plasma. Summed up:
as §1

Data set [7] is described as follows: AUC in CD1 mouse at 5 mg/kg, iv. The class given is ADME, organism-based. More on the design: dose 5 mg/kg, route intravenous. To be noted: plasma. Summed up:
as §2

Data set [8] can be described thus: Cmax in CD1 mouse at 5 mg/kg, iv. The class given is ADME, organism-based. More on the design: dose 5 mg/kg, route intravenous. To be noted: in vivo. Summed up:
as §2

A short description of data set [9]: Clearance in CD1 mouse at 5 mg/kg, iv. The conditions noted are these: in vivo. The class given is ADME, organism-based. More on the design: dose 5 mg/kg, route intravenous. Summed up: as §2
Data set [10] in a line: Volume of distribution at steady state in CD1 mouse at 5 mg/kg, iv. The class given is ADME, organism-based. The conditions noted are these: in vivo, read-out: Vdss. Also noted: dose 5 mg/kg, route intravenous. The procedure, abridged: as §2
The nature of data set [11]: Half life in CD1 mouse at 10 mg/kg, po. More on the design: dose 10 mg/kg, route oral. The class given is ADME, organism-based. To be noted: in vivo. Summed up: as §1
Data set [12] in a line: Metabolic stability in mouse liver microsomes at 1 uM after 60 mins. To be noted: read-out: Stability. The class given is ADME, Microsome. The procedure, abridged:
(§3)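 Liver microsomes at 0.5 mg/mL protein in 100 mM sodium phosphate, pH 7.4, with 3.3 mM MgCl2, pre-equilibrated 10 min at 37 °C. Reaction started with 1 mM NADPH. Aliquots taken at 0, 30 and 60 min and quenched in acetonitrile with internal standard, then centrifuged and analysed by LC–MS/MS. Lidocaine and dextromethorphan served as positive controls.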
On the technique in general: Microsomes from liver hold many membrane-bound enzymes, among them those of drug oxidation.

Data set [13] can be described thus: Half life in CD1 mouse at 30 mg/kg, po. The class given is ADME, organism-based. Also noted: dose 30 mg/kg, route oral. To be noted: in vivo. Summed up: as §1
Data set [14] in a line: Efflux ratio of permeability from basolateral to apical side to apical to basolateral side in MDCK2 cells at 2 uM after 3 hrs. To be noted: dog, MDCK. The class given is ADME, cell-based, Canis lupus familiaris, MDCK-II. Summed up:
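MDCK II cells grown in DMEM with 10% FBS and antibiotics, seeded 50,000 cells/well on transwells and cultured 5 days; monolayers PBS-washed. Compound at 2 μM in DMEM added to apical or basolateral side; both compartments sampled after 3 h at 37 °C in humidified CO₂. Quantified by LC–MS/MS with verapamil internal standard; Papp calculated per direction.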

Data set [15] in a line: AUC in CD1 mouse at 30 mg/kg, po. Also noted: dose 30 mg/kg, route oral. The class given is ADME, organism-based. The conditions noted are these: plasma. Summed up:
as §1

Data set [16] is described as follows: Metabolic stability in human liver microsomes at 1 uM after 60 mins. The class given is ADME, Microsome. To be noted: read-out: Stability. The procedure, abridged:
as §3

Data set [17] is described as follows: AUC in CD1 mouse at 45 mg/kg, po. The class given is ADME, organism-based. Also noted: dose 45 mg/kg, route oral. The conditions noted are these: plasma. Summed up: as §1
The nature of data set [18]: Metabolic stability in mouse liver microsomes at 1 uM after 30 mins. The conditions noted are these: read-out: Stability. The class given is ADME, Microsome. The procedure, abridged:
as §3

Data set [19] is described as follows: Cmax in CD1 mouse at 30 mg/kg, po. The class given is ADME, organism-based. Also noted: dose 30 mg/kg, route oral. The conditions noted are these: in vivo. The procedure, abridged: as §1
The nature of data set [20]: Half life in CD1 mouse at 45 mg/kg, po. Also noted: dose 45 mg/kg, route oral. To be noted: in vivo. The class given is ADME, organism-based. Summed up: as §1
For the next data set, the target named is CDK9/cyclin T1 (Homo sapiens, UniProt P50750). Description: Inhibition of CDK9/cyclinT by IMAP florescence polarization assay. Summed up:
(§4)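 IMAP fluorescence polarization kinase assay measuring phosphorylation of a fluorescein-labeled substrate. Run in IMAP tween reaction buffer with 1 mM DTT and sodium vanadate.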

Data set [21] in a line: Cmax in CD1 mouse at 45 mg/kg, po. The class given is ADME, organism-based. Also noted: dose 45 mg/kg, route oral. To be noted: in vivo. The procedure, abridged: as §1
Data set [22] can be described thus: Inhibition of CDK6/cyclin D by IMAP florescence polarization assay. The procedure, abridged:
as §4

The nature of data set [23]: Metabolic stability in human liver microsomes at 1 uM after 30 mins. The conditions noted are these: read-out: Stability. The class given is ADME, Microsome. Summed up: as §3
The target of data set [24] is Cyclin-dependent kinase 7/ cyclin H (Homo sapiens, UniProt P50613). Description: Inhibition of CDK7/cyclinH by Upstate enzymatic assay.
Data set [25] addresses Cyclin-dependent kinase 1/cyclin B1 (Homo sapiens, UniProt P06493). Description: Inhibition of CDK1/cyclin B by IMAP florescence polarization assay. The class given is protein-complex assay. The procedure, abridged:
as §4

The nature of data set [26]: Bioavailability in CD1 mouse at 45 mg/kg, po. The class given is ADME, organism-based. To be noted: in vivo. Summed up:
as §1

Data set [27] in a line: Bioavailability in CD1 mouse at 30 mg/kg, po. The class given is ADME, organism-based. To be noted: in vivo. The procedure, abridged: as §1

Cyclin-dependent kinase 9, sequence (P50750 whole entry): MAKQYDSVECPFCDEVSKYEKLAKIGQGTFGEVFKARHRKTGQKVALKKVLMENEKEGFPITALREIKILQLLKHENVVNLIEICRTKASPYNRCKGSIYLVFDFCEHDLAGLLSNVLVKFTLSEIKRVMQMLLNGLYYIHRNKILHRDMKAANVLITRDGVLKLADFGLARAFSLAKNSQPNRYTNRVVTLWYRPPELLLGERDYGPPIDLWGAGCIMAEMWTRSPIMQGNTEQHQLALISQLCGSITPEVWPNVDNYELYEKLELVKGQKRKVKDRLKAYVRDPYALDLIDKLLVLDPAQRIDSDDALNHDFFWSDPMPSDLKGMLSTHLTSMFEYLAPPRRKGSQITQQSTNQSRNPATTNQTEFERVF
Cyclin-dependent kinase 1/cyclin B1, sequence (P06493 whole entry): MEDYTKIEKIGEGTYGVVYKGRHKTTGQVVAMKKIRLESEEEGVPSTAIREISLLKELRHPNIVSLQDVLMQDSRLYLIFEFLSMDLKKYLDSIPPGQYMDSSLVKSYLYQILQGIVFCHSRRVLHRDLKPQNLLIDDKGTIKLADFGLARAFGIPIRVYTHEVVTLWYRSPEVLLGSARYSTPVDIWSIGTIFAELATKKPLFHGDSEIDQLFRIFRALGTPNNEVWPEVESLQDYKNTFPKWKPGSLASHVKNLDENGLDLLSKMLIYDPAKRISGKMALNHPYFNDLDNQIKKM
Cyclin-dependent kinase 1/cyclin B1, sequence (P14635 whole entry, further chain): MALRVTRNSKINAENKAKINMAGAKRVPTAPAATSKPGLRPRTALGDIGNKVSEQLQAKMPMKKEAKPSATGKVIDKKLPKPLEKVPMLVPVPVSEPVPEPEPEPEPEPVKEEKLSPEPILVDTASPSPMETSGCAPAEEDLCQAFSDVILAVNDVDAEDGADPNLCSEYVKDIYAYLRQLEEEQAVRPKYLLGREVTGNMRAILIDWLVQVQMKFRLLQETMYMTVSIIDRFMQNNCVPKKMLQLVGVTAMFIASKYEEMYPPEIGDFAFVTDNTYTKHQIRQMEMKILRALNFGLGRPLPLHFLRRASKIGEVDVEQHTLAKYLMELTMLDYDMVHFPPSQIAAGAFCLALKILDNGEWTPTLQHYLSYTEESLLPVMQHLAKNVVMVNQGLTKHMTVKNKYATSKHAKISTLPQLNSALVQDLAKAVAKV
CDK9/cyclin T1, sequence (O60563 whole entry): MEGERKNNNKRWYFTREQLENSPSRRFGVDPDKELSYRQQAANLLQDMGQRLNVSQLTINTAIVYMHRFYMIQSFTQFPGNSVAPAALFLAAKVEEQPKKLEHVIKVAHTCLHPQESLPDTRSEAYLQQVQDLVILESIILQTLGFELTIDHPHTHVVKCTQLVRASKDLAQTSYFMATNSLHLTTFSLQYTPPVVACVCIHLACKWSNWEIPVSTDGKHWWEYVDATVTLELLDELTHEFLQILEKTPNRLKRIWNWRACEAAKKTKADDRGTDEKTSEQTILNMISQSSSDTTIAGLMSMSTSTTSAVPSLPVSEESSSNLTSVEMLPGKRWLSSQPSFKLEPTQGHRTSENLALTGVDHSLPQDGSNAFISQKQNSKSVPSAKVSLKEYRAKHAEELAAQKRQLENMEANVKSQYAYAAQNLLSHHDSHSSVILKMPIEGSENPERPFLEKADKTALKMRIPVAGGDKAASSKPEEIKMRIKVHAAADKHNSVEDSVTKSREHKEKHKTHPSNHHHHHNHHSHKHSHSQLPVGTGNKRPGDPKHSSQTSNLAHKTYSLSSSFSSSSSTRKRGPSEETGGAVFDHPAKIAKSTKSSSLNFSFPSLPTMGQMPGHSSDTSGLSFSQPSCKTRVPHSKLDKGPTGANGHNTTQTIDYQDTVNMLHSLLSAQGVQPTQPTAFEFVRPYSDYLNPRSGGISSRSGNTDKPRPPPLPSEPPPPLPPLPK
CDK9/cyclin T1, sequence (P50750 whole entry): as the sequence (P50750 whole entry) above
Cyclin-dependent kinase 7/ cyclin H, sequence (P51946 whole entry): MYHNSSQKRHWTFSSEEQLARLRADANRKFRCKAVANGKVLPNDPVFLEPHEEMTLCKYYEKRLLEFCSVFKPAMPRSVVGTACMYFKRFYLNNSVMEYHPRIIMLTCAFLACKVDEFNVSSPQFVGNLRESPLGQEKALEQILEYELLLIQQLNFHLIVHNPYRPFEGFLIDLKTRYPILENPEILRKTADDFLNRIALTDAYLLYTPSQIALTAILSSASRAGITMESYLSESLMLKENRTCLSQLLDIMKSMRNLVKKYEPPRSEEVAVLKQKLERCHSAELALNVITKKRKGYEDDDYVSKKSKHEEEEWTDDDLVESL
Cyclin-dependent kinase 7/ cyclin H, sequence (P50613 whole entry): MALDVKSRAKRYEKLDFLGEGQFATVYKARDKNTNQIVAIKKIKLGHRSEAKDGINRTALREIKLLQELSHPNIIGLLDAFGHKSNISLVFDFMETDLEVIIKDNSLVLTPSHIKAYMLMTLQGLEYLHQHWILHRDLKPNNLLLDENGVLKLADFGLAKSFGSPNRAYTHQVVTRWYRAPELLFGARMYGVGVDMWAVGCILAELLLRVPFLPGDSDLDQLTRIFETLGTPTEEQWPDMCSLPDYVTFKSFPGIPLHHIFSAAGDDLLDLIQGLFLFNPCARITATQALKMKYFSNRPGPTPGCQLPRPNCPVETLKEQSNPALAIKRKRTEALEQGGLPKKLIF

For `CC(C)(C)c1cnc(CSc2cnc(NC3CCCC(N)C3)s2)o1` (stereo not given), the figures for the concentration for half-maximal inhibition (IC50) in data set [1] and in [2] were 158 nM and above 10000 nM, respectively.
In the case of `CC(C)(C)c1cnc(CSc2cnc(NC3CCNCC3)s2)o1`, the half-maximal inhibitory concentration (IC50) (commonly the concentration needed to halve the response being measured) in data set [1] is 538 nM; in data set [2], above 10000 nM.
With `CC(C)(C)c1cnc(CSc2cnc(NC3CCCCC3)s2)o1`, the IC50 in data set [1] was 9 nM; in data set [2], above 10000 nM.
With `CC(C)(C)c1cnc(CSc2cnc(NC(=O)C3CCNCC3)s2)o1` [BMS-387032], the Cmax (usually the peak of the concentration-time curve) in data set [3] was 275 ng/mL; in data set [8] it was 2230 ng/mL. Further, the bioavailability (in general, the share of a dose that reaches the circulation, judged against a reference dose that is usually intravenous) in data set [4] came out at 14%. In addition, the half-life – broadly, the time in which the quantity being followed falls by half – is 0.6 h in [5] and 0.5 h in data set [11]. The area under the curve (AUC) – broadly, concentration integrated over time – in data set [6] came out at 434 ng·h/mL; in [7] it was 1510 ng·h/mL. Moreover, the clearance (commonly a measure of how efficiently the substance is removed, as volume per time) in data set [9] worked out at 55 mL/min/kg. Further, in [10], the Vd turned out to be 3 L/kg.
In the case of `CC(C)(C)c1cnc(CSc2cnc(N[C@H]3CC[C@H](N)CC3)s2)o1`, the 50% inhibitory concentration (IC50) in data set [1] is 20 nM; in [2] it was 355 nM; at CDK9/cyclin T1, 97 nM; in [22], above 2000 nM; in data set [24] it was 105 nM; in [25], 763 nM. In addition, the remaining at 1 h, 1 µM in data set [12] is 77%; in data set [16], 53%. The half-life in data set [13] was 1.2 h; in [5], 1.9 h; in data set [20] it was 1.2 h; in data set [11] it was 1.5 h. Also, the Cmax in data set [3] is 411 ng/mL; in [19], 2390 ng/mL; in [21], 4600 ng/mL; in data set [8], 1660 ng/mL. In addition, the values for the bioavailability in data set [4], in data set [26] and in data set [27] were 62%, 100% and 92%, respectively. For the same compound, the AUC in data set [6] turned out to be 1430 ng·h/mL; in [15], 6390 ng·h/mL; in data set [7], 1160 ng·h/mL; in [17], 10700 ng·h/mL. Moreover, the efflux ratio (usually a quotient of directional permeabilities that is used to spot active efflux) at 3 h, 2 µM in [14] was determined as 9.4. Moreover, the values for the remaining at 0.5 h, 1 µM in [18] and in [23] were 76% and 64%, respectively. Besides, the clearance in data set [9] worked out at 72 mL/min/kg. The Vd in data set [10] amounted to 6 L/kg.
In the case of `CC(C)(C)c1cnc(CSc2cnc(NCC3CCNCC3)s2)o1`, the values for the IC50 in data set [1] and in data set [2] were 229 nM and above 10000 nM, respectively.
For `CC(C)(C)c1cnc(CSc2cnc(NC3CCCC(O)C3)s2)o1` (stereo not given), in that order: 28 nM and above 10000 nM.
Turning to `CC(C)(C)c1cnc(CSc2cnc(N[C@H]3CC[C@H](O)CC3)s2)o1`, the figures for the IC50 in [1] and in [2] were 7 nM and 3500 nM, respectively.
On to `CC(C)(C)c1cnc(CSc2cnc(NCC3CCCCC3)s2)o1`, for which the IC50 in data set [1] was 168 nM; in data set [2] it was above 10000 nM.
Take `CC(C)(C)c1cnc(CSc2cnc(N)s2)o1`: the half-maximal inhibitory concentration (IC50) was 690 nM in data set [1] and above 10000 nM in [2].
As for `CC(C)(C)c1cnc(CSc2cnc(N[C@H]3CC[C@@H](N)CC3)s2)o1`, the 50% inhibitory concentration (IC50) in data set [1] is 503 nM; in data set [2], above 10000 nM.
